Results of several laboratories.
Protocols differ between the studies behind these lines.
CNR1: Cannabinoid receptor 1 (CNR1, Homo sapiens, UniProt P21554)
OPRK1: Kappa-type opioid receptor (OPRK1, Homo sapiens, UniProt P41145)
PFF0160c: Dihydroorotate dehydrogenase (quinone), mitochondrial (PFF0160c, Plasmodium falciparum, UniProt Q08210)

SMILES	target	effect on	action	technique	setting	measurement	value
CCCCCn1c(O)c(N=NC(=O)c2ccccc2)c2ccccc21	CNR1	β-arrestin recruitment	agonist			EC50	780 nM
NC(=O)c1ccc(C(=O)N[C@H]2CC[C@@]3(O)[C@H]4Cc5ccc(O)c6c5[C@@]3(CCN4CC3CC3)[C@H]2O6)s1	OPRK1	ligand displacement		radioligand	cell membranes	Ki	1.91 nM
CCCCCc1cc(O)c2c(c1)OC(C)(CCC=C(C)C)C=C2 (stereo not drawn)	CNR1	ligand displacement		radioligand		Ki	6760 nM
O=C(N[C@H]1CC[C@@]2(O)[C@H]3Cc4ccc(O)c5c4[C@@]2(CCN3CC2CC2)[C@H]1O5)c1ccc(F)s1	OPRK1	ligand displacement		radioligand	cell membranes	Ki	2.2 nM
CNC(=O)c1ccc(-c2cnn3ccc(C(=O)N(C)c4ccc(Cl)c(C(=O)OC)c4)cc23)cc1	Serine/threonine-protein kinase WNK1 (WNK1, Homo sapiens, UniProt Q9H4A3)	enzyme activity	inhibitor			IC50	> 30000 nM
CCNC(=O)c1nn(C)c(Cc2ccc(C(F)(F)F)nc2)c1C	PFF0160c	enzyme activity	inhibitor			IC50	5200 nM
Brc1ccc2c(c1)C(c1ccccn1)=NCc1c(-c3cnco3)ncn1-2	OPRK1	ligand displacement		radioligand		Ki	2100 nM
CC[C@@](O)(c1ccc(F)c(Cl)c1)c1c2ccn(C3CC3)c(=O)c2nn1C	PFF0160c	enzyme activity	inhibitor			IC50	6.31 nM
N#Cc1ccc(C(=O)N[C@H]2CC[C@@]3(O)[C@H]4Cc5ccc(O)c6c5[C@@]3(CCN4CC3CC3)[C@H]2O6)s1	OPRK1	ligand displacement		radioligand	cell membranes	Ki	3.61 nM
Cn1nc2c(=O)n(C3CC3)cc(C3CC3)c2c1Cc1ccc(C(F)(F)F)nc1	PFF0160c	enzyme activity	inhibitor			IC50	39.8 nM
COC(=O)[C@@H](NC(=O)c1nn(Cc2ccc(F)cc2)c2ccccc12)C(C)C	CNR1	G protein activation	agonist			EC50	~4 nM
Cn1nc2c(=O)n(C3CC3)ncc2c1[C@](O)(c1ccc(C(F)(F)F)c(Cl)c1)C(F)(F)F	PFF0160c	enzyme activity	inhibitor			IC50	7.94 nM
O=C(N=Nc1c(O)n(CCCCCF)c2ccccc12)c1ccccc1	CNR1	ligand displacement		radioligand	cell membranes	Ki	2240 nM
CCn1cc(C2CC2)c2c(Cc3ccc(C(F)(F)F)c(F)c3)n(C)nc2c1=O	PFF0160c	enzyme activity	inhibitor			IC50	12.6 nM
COc1ccc(C(=O)N[C@H]2CC[C@@]3(O)[C@H]4Cc5ccc(O)c6c5[C@@]3(CCN4CC3CC3)[C@H]2O6)s1	OPRK1	ligand displacement		radioligand	cell membranes	Ki	1.69 nM
